Measured values published in ChEMBL document CHEMBL4196173, “Stabilized β-Hairpin Peptide Inhibits Insulin Degrading Enzyme” (J Med Chem, 2018).
Bridge positions count the residues as written; N and C are the ends. Square brackets hold non-standard residues; d marks the D form. Peptide text beside a SMILES is read from it. * marks the point of attachment. Ileψ(thiazoline)Cys = CC[C@H](C)[C@H](N)C1=N[C@H](C(=O)*)CS1; dOrn = NCCC[C@@H](N)C(=O)O

Experiments:
Insulin-degrading enzyme = molecular target: T1, Insulin-degrading enzyme (Mus musculus, UniProt Q9JHR7); test: Inhibition of mouse His-tagged IDE (42 to 1019 residues) using fluorophore/quencher-tagged RPPGFSAFK(Dnp)-OH peptide as substrate preincubated for 10 mins followed by substrate addition measured over 5 mins by TR-FRET assay
T1 sequence (Q9JHR7 whole entry): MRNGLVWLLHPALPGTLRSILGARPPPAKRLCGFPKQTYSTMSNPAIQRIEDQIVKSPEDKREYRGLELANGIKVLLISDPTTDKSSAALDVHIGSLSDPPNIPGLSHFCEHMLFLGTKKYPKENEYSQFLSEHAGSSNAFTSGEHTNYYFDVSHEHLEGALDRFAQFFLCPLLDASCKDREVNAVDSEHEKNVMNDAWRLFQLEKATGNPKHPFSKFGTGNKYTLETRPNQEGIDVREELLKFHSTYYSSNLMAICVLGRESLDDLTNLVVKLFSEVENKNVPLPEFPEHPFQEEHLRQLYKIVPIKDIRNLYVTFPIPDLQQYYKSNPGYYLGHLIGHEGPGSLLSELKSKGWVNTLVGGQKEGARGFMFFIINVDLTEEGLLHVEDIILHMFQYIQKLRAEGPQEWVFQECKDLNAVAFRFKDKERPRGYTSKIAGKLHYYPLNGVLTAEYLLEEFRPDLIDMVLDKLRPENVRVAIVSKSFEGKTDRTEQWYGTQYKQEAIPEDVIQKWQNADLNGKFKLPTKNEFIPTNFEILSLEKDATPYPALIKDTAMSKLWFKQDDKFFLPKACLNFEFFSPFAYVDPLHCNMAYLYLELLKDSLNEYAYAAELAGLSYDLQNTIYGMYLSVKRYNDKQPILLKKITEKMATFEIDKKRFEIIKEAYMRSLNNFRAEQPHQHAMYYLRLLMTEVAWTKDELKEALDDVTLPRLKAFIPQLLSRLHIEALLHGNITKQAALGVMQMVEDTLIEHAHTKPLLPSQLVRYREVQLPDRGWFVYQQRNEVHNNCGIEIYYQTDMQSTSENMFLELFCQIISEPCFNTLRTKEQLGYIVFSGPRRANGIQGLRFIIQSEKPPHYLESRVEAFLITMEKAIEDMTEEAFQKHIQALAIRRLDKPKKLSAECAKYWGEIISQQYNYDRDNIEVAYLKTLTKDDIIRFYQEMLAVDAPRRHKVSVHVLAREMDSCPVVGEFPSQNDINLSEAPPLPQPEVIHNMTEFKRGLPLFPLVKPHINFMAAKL

[1] = Drug uptake in human HeLa cells at 5 uM using FITC-labeled compound after 2 hrs at 310 K by DAPI-staining based confocal microscopy; assay type: ADME, cell-based
[2] = Drug uptake in human HeLa cells at 5 uM using FITC-labeled compound after 2 hrs at 310 K by trypan blue-fluorescence based FACS analysis; assay type: ADME, cell-based
Outline: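 HeLa cells were grown overnight in DMEM with 10% FBS, then given 5 μM FITC-labelled peptide in FBS-free medium for 2 h at 310 K. Cells were washed with PBS and 0.4% trypan blue, trypsinized and washed. Mean fluorescence was measured by flow cytometry with gated cell counts. Three independent experiments.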

[3] = Hemolytic activity against mouse RBC at 300 uM after 1 hr at 310 K; assay type: ADME, cell-based, Erythrocyte; details: mouse red blood cells (erythrocytes), read-out: Activity
Outline: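 Fresh mouse red cells were washed six times and suspended at 1 × 10^8 cells/mL in PBS. Peptides at 2.3–300 μM were added for 1 h at 310 K. After centrifugation, hemoglobin in the supernatant was read at 576 nm. PBS served as 0% and 0.1% Triton X-100 as 100% lysis. Three independent experiments in duplicate.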

HeLa = test: Cytotoxicity against human HeLa cells assessed as reduction in cell viability at <300 uM after 24 hrs at 310 K by MTT assay; assay type: cell-based
Outline: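 HeLa cells were grown overnight in DMEM with 10% FBS, then exposed to serial dilutions starting at 300 μM in medium with 5% FBS for 24 h at 310 K under 5% CO2. MTT was added for a further 4 h and formazan absorbance read at 490 nm. Three independent experiments in duplicate.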

Which IC50 (Insulin-degrading enzyme) does the source give for `CC(C)C[C@H](NC(=O)[C@@H]1CSC[C@H](NC(=O)[C@H](Cc2ccccc2)NC(=O)[C@H](CCCNC(=N)N)NC(=O)[C@H](Cc2c[nH]c3ccccc23)NC(=O)[C@@H](N)CCC(=O)O)C(=O)NCC(=O)N2CCC[C@@H]2C(=O)N2CCC[C@H]2C(=O)N[C@@H](CCC(=O)O)C(=O)N1)C(=O)N[C@@H](Cc1ccc(O)cc1)C(=O)N[C@@H](CC(C)C)C(=O)N[C@H](C(=O)N[C@H](CS)C(=O)NCC(N)=O)C(C)C` here?
The IC50 was 0.06 µM.

Which IC50 (Insulin-degrading enzyme) does the source give for `CC[C@H](C)[C@H](N)C1=N[C@H](C(=O)N[C@@H](CC(C)C)C(=O)N[C@H](CCC(=O)O)C(=O)N[C@H](C(=O)N[C@H]2CCCCNC(=O)[C@H](CC(N)=O)NC(=O)[C@@H](CC(=O)O)NC(=O)[C@H](Cc3cnc[nH]3)NC(=O)[C@@H](Cc3ccccc3)NC(=O)[C@H]([C@@H](C)CC)NC(=O)[C@@H](CCCN)NC2=O)[C@@H](C)CC)CS1` [BACITRACIN] ({Ileψ(thiazoline)Cys}-L[dE]IK[dOrn]I[dF]H[dD]N; lactam 4-C) here?
Its IC50 is over 200 µM.

For `CC(C)C[C@H](NC(=O)[C@H](C)NC(=O)[C@H](CCC(=O)O)NC(=O)[C@@H]1CCCN1C(=O)[C@H]1CCCN1C(=O)[C@H](Cc1ccccc1)NC(=O)[C@H](CCCNC(=N)N)NC(=O)[C@H](Cc1c[nH]c2ccccc12)NC(=O)[C@@H](N)CCC(=O)O)C(=O)N[C@@H](Cc1ccc(O)cc1)C(=O)N[C@@H](CC(C)C)C(=O)N[C@H](C(=O)N[C@H](CS)C(=O)NCC(N)=O)C(C)C`, which Drug uptake [1] is on record?
The Drug uptake was “Active”.

What about the Drug uptake [2] of the same molecule?
The Drug uptake was “Active”.

And the IC50 (Insulin-degrading enzyme)?
The IC50 was 0.074 µM.

Which IC50 (Insulin-degrading enzyme) does the source give for `CC(C)C[C@H](NC(=O)[C@H](C)NC(=O)[C@H](CCC(=O)O)NC(=O)[C@@H]1CCCN1C(=O)[C@H]1CCCN1C(=O)[C@H](Cc1ccccc1)NC(=O)[C@H](CCCNC(=N)N)NC(=O)[C@H](Cc1c[nH]c2ccccc12)NC(=O)[C@@H](N)CCC(=O)O)C(=O)N[C@@H](Cc1ccc(O)cc1)C(=O)N[C@@H](CC(C)C)C(=O)N[C@H](C(N)=O)C(C)C` here?
Its IC50 is 0.086 µM.

Which hemolysis at 1 h, 300 µM [3] does the source give for `CC(C)C[C@H](NC(=O)[C@H](C)NC(=O)[C@H](CCC(=O)O)NC(=O)CNC(=O)CNC(=O)[C@H](Cc1ccccc1)NC(=O)[C@H](CCCNC(=N)N)NC(=O)[C@H](Cc1c[nH]c2ccccc12)NC(=O)[C@@H](N)CCC(=O)O)C(=O)N[C@@H](Cc1ccc(O)cc1)C(=O)N[C@@H](CC(C)C)C(=O)N[C@H](C(=O)N[C@@H](CS)C(=O)NCC(N)=O)C(C)C` (H-EWRFGGEALYLVCG-NH2) here?
The hemolysis at 1 h, 300 µM was under 10%.

What about the Drug uptake [1] of the same molecule?
The Drug uptake was “Active”.

What about the Drug uptake [2] of the same molecule?
Its Drug uptake is “Active”.

What about the IC50 (Insulin-degrading enzyme) of the same molecule?
The IC50 was 0.3 µM.

With `CC(C)C[C@H](NC(=O)[C@H](C)NC(=O)[C@@H](N)CCC(=O)O)C(=O)N[C@@H](Cc1ccc(O)cc1)C(=O)N[C@@H](CC(C)C)C(=O)N[C@H](C(=O)N[C@@H](CS)C(=O)NCC(=O)N1CCC[C@@H]1C(=O)N1CCC[C@H]1C(=O)N[C@@H](Cc1ccccc1)C(=O)N[C@@H](CCCNC(=N)N)C(=O)N[C@@H](Cc1c[nH]c2ccccc12)C(=O)N[C@@H](CCC(=O)O)C(N)=O)C(C)C` as the molecule, how does the IC50 (Insulin-degrading enzyme) read?
The IC50 was 0.17 µM.

Which IC50 (Insulin-degrading enzyme) does the source give for `CC(C)C[C@H](NC(=O)[C@H](C)NC(=O)[C@@H](N)CCC(=O)O)C(=O)N[C@@H](Cc1ccc(O)cc1)C(=O)N[C@@H](CC(C)C)C(=O)N[C@H](C(=O)N[C@@H](CS)C(=O)NCC(N)=O)C(C)C` (H-EALYLVCG-NH2) here?
The IC50 was 0.23 µM.

With `CC(C)C[C@H](NC(=O)[C@H](C)NC(=O)[C@H](CCC(=O)O)NC(=O)[C@@H]1CCCN1C(=O)[C@H]1CCCN1C(=O)[C@H](Cc1ccccc1)NC(=O)[C@H](CCCNC(=N)N)NC(=O)[C@H](Cc1c[nH]c2ccccc12)NC(=O)[C@@H](N)CCC(=O)O)C(=O)N[C@@H](Cc1ccc(O)cc1)C(N)=O` as the molecule, how does the IC50 (Insulin-degrading enzyme) read?
The IC50 was 0.601 µM.

For `CC(C)C[C@H](NC(=O)[C@H](C)NC(=O)[C@H](CCC(=O)O)NC(=O)[C@@H]1CCCN1C(=O)[C@H]1CCCN1C(=O)[C@H](Cc1ccccc1)NC(=O)[C@@H](N)CCCNC(=N)N)C(=O)N[C@@H](Cc1ccc(O)cc1)C(N)=O`, which IC50 (Insulin-degrading enzyme) is on record?
Its IC50 is over 20 µM.

Which hemolysis at 1 h, 300 µM [3] does the source give for `CC(=O)N[C@@H](CCC(=O)O)C(=O)N[C@@H](Cc1ccccc1)C(=O)N[C@@H](CC(C)C)C(=O)N[C@@H](Cc1c[nH]c2ccccc12)C(=O)N[C@@H](C)C(=O)NCC(=O)N1CCC[C@@H]1C(=O)N1CCC[C@H]1C(=O)N[C@@H](Cc1ccc(O)cc1)C(=O)N[C@@H](C)C(=O)N[C@@H](CS)C(=O)N[C@H](C(=O)NCC(=O)N[C@@H](CCCNC(=N)N)C(=O)N[C@@H](CC(C)C)C(=O)N[C@@H](CCC(=O)O)C(N)=O)C(C)C` here?
Its hemolysis at 1 h, 300 µM is under 10%.

And the Activity (HeLa)?
Its Activity is “Non-Toxic”.

With `CC(C)C[C@H](NC(=O)[C@H](C)NC(=O)[C@H](CCC(=O)O)NC(=O)[C@@H]1CCCN1C(=O)[C@H]1CCCN1C(=O)[C@H](Cc1ccccc1)NC(=O)[C@@H](N)CCCNC(=N)N)C(=O)N[C@@H](Cc1ccc(O)cc1)C(=O)N[C@@H](CC(C)C)C(=O)N[C@H](C(N)=O)C(C)C` as the molecule, how does the IC50 (Insulin-degrading enzyme) read?
The IC50 was over 20 µM.

Which IC50 (Insulin-degrading enzyme) does the source give for `CC(C)C[C@H](NC(=O)[C@@H]1CSC[C@H](NC(=O)[C@H](Cc2ccccc2)NC(=O)[C@H](CCCNC(=N)N)NC(=O)[C@H](Cc2c[nH]c3ccccc23)NC(=O)[C@@H](N)CCC(=O)O)C(=O)NCC(=O)NCC(=O)NCC(=O)N2CCC[C@@H]2C(=O)N2CCC[C@H]2C(=O)N[C@@H](CCC(=O)O)C(=O)N1)C(=O)N[C@@H](Cc1ccc(O)cc1)C(=O)N[C@@H](CC(C)C)C(=O)N[C@H](C(=O)N[C@H](CS)C(=O)NCC(N)=O)C(C)C` here?
The IC50 was 0.077 µM.

Which Drug uptake [1] does the source give for `CC(C)C[C@H](NC(=O)[C@@H]1CNC(=O)C[C@H](NC(=O)[C@H](Cc2ccccc2)NC(=O)[C@H](CCCNC(=N)N)NC(=O)[C@H](Cc2c[nH]c3ccccc23)NC(=O)[C@@H](N)CCC(=O)O)C(=O)NCC(=O)NCC(=O)NCC(=O)N2CCC[C@@H]2C(=O)N2CCC[C@H]2C(=O)N[C@@H](CCC(=O)O)C(=O)N1)C(=O)N[C@@H](Cc1ccc(O)cc1)C(=O)N[C@@H](CC(C)C)C(=O)N[C@H](C(=O)N[C@@H](CS)C(=O)NCC(N)=O)C(C)C` here?
The Drug uptake was “Active”.

And the Drug uptake [2]?
Its Drug uptake is “Active”.

What about the IC50 (Insulin-degrading enzyme) of the same molecule?
Its IC50 is 0.044 µM.
